# Screening results from PubChem BioAssay.
# An excerpt weighted towards active compounds, which were near 4.6% of everything screened.
# GPR7 antagonist = human neuropeptides B/W receptor 1 antagonism; GPR7-expressing cells, fluorescence antagonist assay; AID 1861; inhibition, % at 4.4 µM; 1.1% of 290,000 active; P48145; in the data active = inhibition above about 16%, passing the limit was not always enough;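 also: cells stimulated with the agonist NPW; 0% = agonist with vehicle and 100% = vehicle without agonist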
# TAAR1 agonist = human TAAR1 agonism; Q96RJ0; CHO RD-HGA16 TAAR1, Fluo-8 calcium fluorescence; vehicle wells 0%, saturating PEA agonist 100%; activation, % at 3 µM; 0.99% of 360,000 active;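 active = activation above the mean activation of all test compounds in the run plus 3 SD, cut at about 38% in these data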
#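 System: CHO-derived RD-HGA16 cells with stable Gα16 and human TAAR1 / Times: 17-24 h plating, Fluo-8 75 min 37 °C, 30 min RT / Technique: calcium-sensitive Fluo-8 signal, excitation 470-495, emission 515-575 nm / Measure: % activation relative to PEA EC100 response / Benchmarks: DMSO and PEA EC100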
# OX1R antag-1 = human HCRTR1 antagonism | O43613 | CHO/OX1R cells, Fluo-8 calcium fluorescence, orexin A | inhibition, % at 5 µM | 0.43% of 330,000 active | AID 434989;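 active = inhibition above its plate's threshold, mean inhibition of all tested compounds on the plate plus 3 SD, cut at about 37% in these data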;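 also: 0% = orexin A challenge wells and 100% = SB-334867-A antagonist wells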
# Target sequence (O43613 whole entry, looked up): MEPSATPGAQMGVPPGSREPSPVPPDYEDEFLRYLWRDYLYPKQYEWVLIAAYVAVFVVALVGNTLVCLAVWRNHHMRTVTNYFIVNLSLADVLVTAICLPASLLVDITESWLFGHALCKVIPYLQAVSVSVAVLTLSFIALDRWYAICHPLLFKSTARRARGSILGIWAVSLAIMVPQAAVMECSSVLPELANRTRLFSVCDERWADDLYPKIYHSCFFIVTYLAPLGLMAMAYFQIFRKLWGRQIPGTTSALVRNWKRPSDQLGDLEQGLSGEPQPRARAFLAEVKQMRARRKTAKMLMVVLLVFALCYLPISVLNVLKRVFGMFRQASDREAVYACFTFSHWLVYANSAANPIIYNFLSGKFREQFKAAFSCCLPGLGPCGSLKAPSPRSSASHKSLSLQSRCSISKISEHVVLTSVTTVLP
# CHO parental Ca = counter-screen for OX1R antagonists: effect in parental CHO cells. parental CHO-K1, ATP-induced calcium, Fluo-8 fluorescence. inhibition, % at 5.6 µM. 0.63% of 330,000 active. AID 463079;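 active = inhibition above that plate's mean sample inhibition plus 3 SD, cut at about 26% in these data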;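 also: 0% = ATP-challenged DMSO wells and 100% = DMSO wells without ATP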
#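 Assay system: parental CHO cells; Read-out basis: percent inhibition of ATP-evoked calcium rise, normalized to controls; Benchmarks: ATP and no-ATP DMSO wells; Compound dosing: single nominal dose of 5.6 µM per compound; Signal: Fluo-8 calcium dye fluorescence; Also added: ATP as calcium-mobilizing challenge; Repeats: singlicate.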
# OX1R antag-2 = OX1R (human) antagonism; inhibition, % at 6.6 µM; O43613; AID 485270; OX1R-expressing cells, FRET antagonist read-out; 1.8% of 330,000 active; in the data active = inhibition mostly above about 38%, no sharp cut-off; inactive = mostly below about 40%;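 also: 0% = agonist challenge alone and 100% = reference antagonist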
# TAAR1 antag = human TAAR1 antagonism. 1.5% of 360,000 active. inhibition, % at 3 µM. CHO RD-HGA16 TAAR1, Fluo-8 calcium fluorescence, antagonist. Q96RJ0;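 active = inhibition above a per-plate cutoff, the mean inhibition of test compounds on that plate plus 3 SD, cut at about 49% in these data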;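 also: 0% = DMSO plus EC80 beta-PEA response and 100% = DMSO alone without agonist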
#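 Material: CHO RD-HGA16 cells bearing hTAAR1; compound dosing: one-point dosing, 3 µM nominal final; schedule: dye loading 75 min at 37 °C, then 30 min room temperature; measured by: calcium fluorescence with Fluo-8; control set: vehicle and agonist controls; replication: n of 1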
# Numbers without * were called inactive; . = no result shown.
SMILES,GPR7 antagonist,TAAR1 agonist,OX1R antag-1,CHO parental Ca,OX1R antag-2,TAAR1 antag
COc1ccc(C(=O)NC2CCCc3c2cnn3-c2cccc(C)c2C)o1 (centres undefined),-13.3,0.6,12.2,0.2,68.1*,24.0
CCN(Cc1ccccc1)C(=O)c1cc2c(OC)c(OC)c(OC)cc2[nH]1,-3.5,4.5,-24.9,-12.8,4.8,10.3
CCn1cc(C(=O)NC2CCCc3c2cnn3-c2cccc(C)c2C)cn1 (centres undefined),19.6,6.0,15.7,53.5*,53.8,1.5
CCOC(=O)c1ccc(NS(=O)(=O)c2cc(-c3nnnn3CC)ccc2OC)cc1,4.0,12.3,-19.2,-16.1,7.7,3.3
O=C(NN=Cc1ccccc1Cl)C(=O)Nc1cccc(C(F)(F)F)c1,.,-0.3,.,.,.,7.0
Cc1ccc(Oc2nc3c(c(=O)n(Cc4ccccc4F)c(=O)n3C)n2C)cc1,-2.0,20.3,-5.8,-12.5,1.5,49.7*
O=C(Nc1cccc2ccccc12)OC[C@@H]1CSCCS(=O)(=O)N1,.,4.7,.,.,.,-14.3
Cc1ccc2nc(CN(C)C(=O)[C@H]3O[C@@H](n4cnc(C(N)=O)n4)[C@H](O)[C@@H]3O)[nH]c2c1,.,-0.2,.,.,.,-5.4
COc1ccc(C(C)=O)cc1Cn1c(C)c(C(=O)NCc2ccc3c(c2)OCO3)sc1=O,.,-1.0,.,.,.,8.0
COc1ccc(-c2cn[nH]c2-c2ccc(OCc3ccccc3F)cc2O)cc1OC,-17.6,2.3,-1.1,-1.2,28.1,21.0
CCCCCn1cc(CCC(=O)Nc2ccc(N(C)c3ccccn3)cc2)c2ccccc21,.,-0.8,.,.,.,-0.6
CC(C)Oc1ccc(F)cc1-c1cc(C(=O)NCc2cc(C(F)(F)F)cc(C(F)(F)F)c2)[nH]n1,.,0.5,.,.,.,6.1
CN(C)C(CNC(=O)CCNS(=O)(=O)c1ccccc1C(F)(F)F)c1ccccc1 (centres undefined),.,0.6,-6.5,-1.0,1.6,-9.2
Cn1ncc2c(O/N=C(\N)c3ccc(C(F)(F)F)cc3)ncnc21,2.4,1.7,-24.5,-15.7,48.3*,-8.6
CC(NC(=O)COC(=O)c1ccc([N+](=O)[O-])o1)c1ccccc1 (centres undefined),.,4.5,-15.6,-7.0,33.4,-20.4
CC(NCc1ccc2c(c1)OCO2)C(=O)NC1CCCc2ccccc21 (centres undefined),8.4,7.5,-19.3,-17.6,29.0,13.6
CCn1c(=NC(=O)CS(=O)(=O)c2ccccc2)sc2cccc(OC)c21,.,2.7,19.5,5.0,33.1*,7.1
O=C(CNC(=O)c1ccc([N+](=O)[O-])cc1)c1ccccc1,7.8,.,6.2,1.5,46.9*,.
N/C(=N\O)c1ccc([N+](=O)[O-])s1,-6.3,5.2,-8.4,-2.4,46.9*,0.8
Cc1ccc(-c2noc(CCC(=O)NCCCN3CCN(c4cccc(Cl)c4)CC3)n2)cc1,19.0*,11.8,51.9*,31.9,2.7,29.4
O=C1NC(Cc2ccccc2)c2nc3ccc(F)cc3c(=O)n2-c2cc3ccccc3cc21 (centres undefined),.,6.0,.,.,.,48.9*
Cc1ccc(C2=C(O)c3ccccc3C(=O)C2=O)cc1,-25.4,0.0,-11.8,-6.3,40.8*,4.5
COc1ccc(NC(=O)CN(C)C(=O)c2cccc(S(=O)(=O)N3CCN(C)CC3)c2)cc1,.,0.9,-1.9,3.7,9.8,-0.9
C#CCOCCOCCOCCNc1nc(N2CCN(C(=O)CCCCCCCCCCNC(=O)[C@H]([C@@H](C)CC)n3cc(CCCCCN)nn3)CC2)nc(N2CCN(C(=O)CCCCCCCCCCNC(=O)[C@@H]([C@H](C)CC)n3cc(CCCCCN)nn3)CC2)n1,.,.,31.8,78.6*,-4.2,.
O=C1NC(=Nc2ccccc2)c2ccc([N+](=O)[O-])cc21,-4.4,-0.4,-4.7,-4.2,74.3*,-6.0
SMILES,GPR7 antagonist,TAAR1 agonist,OX1R antag-1,CHO parental Ca,OX1R antag-2,TAAR1 antag
O=C(COC(=O)c1ccc(-c2ccccc2)cc1)Nc1ccccc1-c1ccccc1,-12.4,1.5,-9.8,0.7,7.6,42.9
COc1ccc(CCNC(=O)CSc2nnc(-c3ccccc3)c3ccccc23)cc1OC,-2.5,-2.6,-13.7,-27.1,72.7*,-15.5
C[C@H](CO)N1C[C@H](C)[C@H](CN(C)C(=O)Nc2ccc(F)cc2)Oc2ncc(Br)cc2C1=O,.,2.5,.,.,.,-11.3
O=C(NN=Cc1ccc([N+](=O)[O-])cc1)c1ccncc1,.,0.2,.,.,.,-14.2
C/C(=C1/C(=O)N(c2ccc([N+](=O)[O-])cc2)N=C1c1ccccc1)N(C)C,3.2,.,18.5,20.2,41.5*,.
Cc1c(O)cc2c(c1O)C(=O)CC(c1ccccc1)O2 (centres undefined),.,-0.3,105.1*,100.1*,3.5,8.3
CCOc1ccc(S(=O)(=O)Nc2cnc3ccccc3c2)cc1,-4.0,3.6,-3.9,34.9*,27.7,16.4
COc1ccc(C2CC(=O)C(c3ccc([N+](=O)[O-])cc3)=CN2Cc2ccccc2)cc1 (centres undefined),.,5.6,.,.,.,13.1
CCOC(=O)C1=CCN(S(=O)(=O)c2ccccc2C)C1c1ccc(Cl)cc1 (centres undefined),.,6.2,.,.,.,44.5
COc1ccc(N2CCN(C(=O)Cn3cnc4c3c(=O)n(C)c(=O)n4C)CC2)cc1,-9.3,8.9,-20.1,-16.7,8.2,-5.0
O=C(Nc1ccccc1C(F)(F)F)c1cc(-c2cccc(O)c2)on1,-11.3,6.9,2.6,51.4*,8.8,15.6
CCCCCCCCCC1(CC(=O)OCC)SCCN1C(N)=O (centres undefined),.,2.9,.,.,.,5.8
CCOC(=O)C(CNc1ccc(OCc2ccccc2)cc1)NC(=O)c1ccccc1 (centres undefined),.,0.6,.,.,.,38.1
O=C(Nc1ccc(F)cc1)Nc1cccc(Br)c1,.,6.3,61.4*,75.8*,57.6*,21.9
C(=N\NC1=Nc2cccc3cccc1c23)/c1ccccc1,-18.3,6.8,-22.8,-23.1,53.7,14.8
O=C(Nc1cccc(O)c1)c1ccc(NC(=O)c2cccs2)cc1,-5.2,7.8,1.9,-5.5,43.9,52.3*
CCCNC(=O)C1CN(C(=O)c2nn(Cc3ccccc3)c(=O)c3ccccc23)c2ccccc2O1 (centres undefined),.,0.2,-22.5,-33.5,14.3,0.1
Clc1cccc(Cl)c1/C=C/c1nc2ccccc2[nH]1,-14.1,.,-19.7,-26.0,49.8*,.
O=C(NCCO)c1ccc(-c2ccc3nncn3c2)cc1,.,0.8,.,.,.,-10.0
CCOC(=O)N1CCC(NC(=O)c2ccc3c(c2)sc2nc(-c4cccc(OC)c4)cn23)CC1,-9.7,.,.,.,.,.
Cc1ccccc1C(=O)Nc1ccc(C(=O)N/N=C/c2ccc(O)c(Br)c2)cc1,8.4,10.0,-9.1,-20.7,16.5,52.0*
CCOc1ccc(N(C)S(=O)(=O)c2cc(-c3cc(C)no3)ccc2OC)cc1,-6.5,0.9,-18.9,-11.6,12.3,14.8
O=C(O)c1ccccc1NC(=O)C1CCCO1 (centres undefined),-1.1,-1.6,4.0,5.4,10.7,-20.2
O=S(=O)(NCc1ccc2c(c1)OCO2)c1ccc2oc3ccccc3c2c1,-4.2,12.8,-7.6,-3.9,52.3*,9.1
